Test results reported in ChEMBL document CHEMBL1123502, “Synthesis of [[(naphthalenylmethoxy)- and [[(quinolinylmethoxy)phenyl]amino]oxoalkanoic acid esters. A novel series of leukotriene D4 antagonists and 5-lipoxygenase inhibitors” (J Med Chem, 1986).

What was measured:
[1] = target: T1, Polyunsaturated fatty acid 5-lipoxygenase (Rattus norvegicus) (UniProt P12527); experiment: In vitro inhibition of rat polymorphonuclear leukocyte (PMN) 5-Lipoxygenase at 100 uM
T1 sequence (whole entry): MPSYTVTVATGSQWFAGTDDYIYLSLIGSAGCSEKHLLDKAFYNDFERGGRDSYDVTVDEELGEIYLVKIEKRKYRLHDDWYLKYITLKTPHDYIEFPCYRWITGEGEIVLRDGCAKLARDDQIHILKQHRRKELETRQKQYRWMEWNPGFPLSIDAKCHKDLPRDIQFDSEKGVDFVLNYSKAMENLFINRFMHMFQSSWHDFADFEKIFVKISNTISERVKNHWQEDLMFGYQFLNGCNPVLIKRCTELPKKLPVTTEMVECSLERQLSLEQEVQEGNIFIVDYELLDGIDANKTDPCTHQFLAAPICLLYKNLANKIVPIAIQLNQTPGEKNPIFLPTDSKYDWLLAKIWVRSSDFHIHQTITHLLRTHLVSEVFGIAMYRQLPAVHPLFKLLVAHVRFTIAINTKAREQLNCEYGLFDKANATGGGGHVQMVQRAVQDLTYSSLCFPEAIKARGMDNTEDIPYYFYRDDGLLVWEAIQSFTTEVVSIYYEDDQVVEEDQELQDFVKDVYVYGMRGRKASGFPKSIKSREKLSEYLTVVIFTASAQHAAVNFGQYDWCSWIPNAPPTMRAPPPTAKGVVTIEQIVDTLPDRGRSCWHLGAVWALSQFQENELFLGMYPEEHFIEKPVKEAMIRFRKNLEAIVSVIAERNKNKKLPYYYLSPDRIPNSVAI

[2] = In vivo inhibition of LTD4-induced bronchospasm in guinea pig at dose of 50 mg/kg; details: Cavia porcellus
[3] = target: T2, Polyunsaturated fatty acid 5-lipoxygenase (Rattus norvegicus, UniProt P12527); experiment: Inhibition of rat polymorphonuclear leukocyte (PMN) 5-Lipoxygenase in vitro
T2 sequence (P12527 whole entry): T1 sequence (whole entry)
Method in brief: (§1)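 Peritoneal PMNs came from female Wistar rats 24 h after ip 6% glycogen. Cells at 2×10^7/mL in HBSS with Ca2+/Mg2+ and 10 mM L-cysteine were preincubated with drug or vehicle for 10 min at 37 °C. The reaction was stopped with ice-cold water and acidified to pH 3.5, and LO and CO products were ether-extracted. IC50 per metabolite came from nonlinear regression.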

Cyclooxygenase = target: T3, Cyclooxygenase (Rattus norvegicus, UniProt P35355+Q63921); experiment: In vitro inhibition of rat polymorphonuclear leukocyte (PMN) Prostaglandin G/H synthase; type: protein assay
T3 sequence (P35355 whole entry): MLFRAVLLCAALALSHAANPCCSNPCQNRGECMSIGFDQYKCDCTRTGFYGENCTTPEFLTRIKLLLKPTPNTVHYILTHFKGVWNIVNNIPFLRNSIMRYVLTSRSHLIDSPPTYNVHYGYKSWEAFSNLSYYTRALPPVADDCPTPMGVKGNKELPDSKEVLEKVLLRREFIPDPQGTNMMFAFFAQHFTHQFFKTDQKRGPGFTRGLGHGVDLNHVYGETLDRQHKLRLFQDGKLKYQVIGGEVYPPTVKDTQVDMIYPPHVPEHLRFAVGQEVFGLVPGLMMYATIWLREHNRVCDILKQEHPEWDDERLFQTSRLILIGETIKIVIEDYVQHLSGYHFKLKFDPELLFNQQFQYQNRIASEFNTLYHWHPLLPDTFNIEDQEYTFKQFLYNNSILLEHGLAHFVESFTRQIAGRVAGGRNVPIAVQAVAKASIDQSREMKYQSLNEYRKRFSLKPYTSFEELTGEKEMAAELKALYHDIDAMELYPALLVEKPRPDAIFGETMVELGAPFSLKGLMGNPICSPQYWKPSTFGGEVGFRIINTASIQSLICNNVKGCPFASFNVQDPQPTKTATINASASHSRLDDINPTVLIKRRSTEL
T3 sequence (Q63921 whole entry): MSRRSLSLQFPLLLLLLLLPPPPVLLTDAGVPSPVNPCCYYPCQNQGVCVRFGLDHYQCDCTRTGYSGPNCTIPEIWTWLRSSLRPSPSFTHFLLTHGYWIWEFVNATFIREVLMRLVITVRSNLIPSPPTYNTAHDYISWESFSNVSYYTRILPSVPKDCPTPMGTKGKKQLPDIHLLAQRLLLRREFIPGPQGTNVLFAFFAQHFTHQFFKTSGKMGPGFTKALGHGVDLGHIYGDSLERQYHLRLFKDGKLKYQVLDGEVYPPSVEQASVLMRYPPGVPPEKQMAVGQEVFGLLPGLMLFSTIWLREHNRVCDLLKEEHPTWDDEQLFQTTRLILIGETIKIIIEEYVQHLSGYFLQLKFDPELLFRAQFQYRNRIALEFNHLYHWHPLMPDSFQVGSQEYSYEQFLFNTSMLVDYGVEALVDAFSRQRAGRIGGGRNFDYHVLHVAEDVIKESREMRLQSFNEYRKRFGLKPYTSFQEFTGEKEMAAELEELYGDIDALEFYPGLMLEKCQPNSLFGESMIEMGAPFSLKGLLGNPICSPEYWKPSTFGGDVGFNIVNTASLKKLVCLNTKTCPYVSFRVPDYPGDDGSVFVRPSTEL
Method in brief: as §1

[4] = target: Cyclooxygenase (Rattus norvegicus) (UniProt P35355+Q63921); experiment: In vitro inhibition of rat polymorphonuclear leukocyte (PMN) Prostaglandin G/H synthase at 100 uM
Cavia porcellus [5] = experiment: Compound was evaluated in vivo for the percent inhibition of Ovalbumin-induced (OA) bronchospasm in guinea pig at dose of 50 mg/kg id; type: functional; details: route intraduodenal
Method in brief: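 Male Hartley guinea pigs (350-600 g) were sensitized with ovalbumin (5 mg ip plus 5 mg sc) and used 3-5 weeks later. They were anesthetized with pentobarbital, ventilated, and given indomethacin (10 mg/kg iv, 9 min before challenge) and chlorpheniramine (1.0 mg/kg iv, 1 min later). Drug was given id (or as noted) 10 min before 1% aerosolized ovalbumin; controls received saline. Overflow volume at 1, 3 and 5 min was taken as % of maximal bronchoconstriction and converted to % inhibition.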

Cavia porcellus [6] = species on record: Cavia porcellus; experiment: Compound was evaluated for its effect on LTD4-induced contraction of guinea pig trachea; type: functional
Method in brief: (§2)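 Isolated guinea pig tracheal spiral strips were contracted with LTC4 or LTD4, with antagonist at 3×10^-6 M versus untreated control. Responses are expressed as percentage of the tissue's maximal response to carbachol (1 mM). Potency is given as -log of the agonist concentration (M) giving a half-maximal response. pKB = -log([B]/(dose ratio - 1)), where dose ratio = treated ED50 ÷ control ED50. Control vs treated compared by unpaired Student's t test.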

Cavia porcellus [7] = species on record: Cavia porcellus; experiment: Compound was evaluated for its effect on LTC4-induced contraction of guinea pig trachea; type: functional
Method in brief: as §2

Cavia porcellus [8] = species on record: Cavia porcellus; experiment: Compound was evaluated for its effect on LTD4-induced contraction of guinea pig trachea; percentage of maximal response of tissue to carbachol; type: functional
Method in brief: as §2

Cavia porcellus [9] = species on record: Cavia porcellus; experiment: Compound was evaluated for its effect on LTC4-induced contraction of guinea pig trachea; percentage of maximal response of tissue to carbachol; type: functional
Method in brief: as §2

SMILES | inhibition [2] | IC50 [3] | inhibition [4] | inhibition in vivo at 50 mg/kg (Cavia porcellus [5]) | further results
N#CCCNC(=O)c1cccc(OCc2ccc3ccccc3c2)c1 | – | – | – | – | inhibition [1]: < 50%
O=C(O)CCNC(=O)c1cccc(OCc2ccc3ccccc3c2)c1 | 10% | – | – | – | inhibition [1]: < 50%
COC(=O)CCC(=O)N(O)c1cccc(COc2ccc3ccccc3c2)c1 | 5% | 0.86 µM | – | – | IC50 (Cyclooxygenase): 6.1 µM
COC(=O)CCNC(=O)c1cccc(OCc2ccc3ccccc3n2)c1 | -3% | 35.2 µM | – | – | –
COC(=O)CCCC(=O)Nc1cccc(OCc2ccc3ccccc3n2)c1 | – | 10.4 µM | – | – | –
COC(=O)CCC(=O)Nc1ccc(OCc2ccc3ccccc3n2)cc1 | -7% | 2.6 µM | < 50% | – | –
CCOC(=O)CC(=O)Nc1cccc(OCc2ccc3ccccc3n2)c1 | – | 19 µM | < 50% | 67% | –
COC(=O)CC(=O)Nc1cccc(OCc2ccc3ccccc3c2)c1 | – | 9.5 µM | < 50% | – | –
COC(=O)CCC(=O)Nc1ccc(OCc2ccc3ccccc3c2)cc1 | 12% | – | – | – | inhibition [1]: < 50%
COC(=O)CCC(=O)Nc1cc(OCc2ccc3ccccc3n2)ccc1C | 23% | 7.6 µM | < 50% | – | –
O=C(O)CCNC(=O)c1cccc(COc2ccc3ccccc3c2)c1 | 2% | – | – | – | inhibition [1]: < 50%
COC(=O)CCNC(=O)c1cccc(OCc2ccc3ccccc3c2)c1 | – | 29.5 µM | < 50% | – | –
COC(=O)CCC(=O)Nc1cccc(OCc2ccc3ccccc3n2)c1 | 86% | 28 µM | < 50% | 43% | –
COC(=O)CCC(=O)N(O)c1cccc(OCc2ccc3ccccc3c2)c1 | – | 0.6 µM | – | 18% | IC50 (Cyclooxygenase): 7.4 µM
COC(=O)C(=O)Nc1cccc(OCc2ccc3ccccc3c2)c1 | -1% | 6.9 µM | < 50% | – | –
COC(=O)CCC(=O)Nc1cccc(OCc2ccc3ccc(C)cc3n2)c1 | -6.1% | – | < 50% | – | inhibition [1]: < 50%

SMILES | inhibition [2] | IC50 [3] | inhibition [4] | inhibition in vivo at 50 mg/kg (Cavia porcellus [5]) | further results
COC(=O)CCC(=O)Nc1ccccc1OCc1ccc2ccccc2c1 | – | 86.2 µM | < 50% | – | –
O=C(O)CCC(=O)N(O)c1cccc(OCc2ccc3ccccc3c2)c1 | – | 15.7 µM | – | -35% | –
COC(=O)CCNC(=O)c1cccc(COc2ccc3ccccc3c2)c1 | -6% | 60.5 µM | – | – | –
COC(=O)CCC(=O)Nc1cccc(OCc2ccc3ccccc3n2)c1C | – | 15.5 µM | < 50% | – | –
COC(=O)CCC(=O)Nc1cccc(OCc2ccc3ccccc3n2)c1C#N | -6% | – | < 50% | – | inhibition [1]: < 50%
O=C(O)CCC(=O)Nc1cccc(OCc2ccc3ccccc3n2)c1 | 66% | – | – | -20% | inhibition [1]: < 50%
COC(=O)CC(=O)Nc1cccc(OCc2ccc3ccccc3n2)c1 | – | 24.6 µM | < 50% | 57% | –
COC(=O)CCCC(=O)Nc1cccc(OCc2ccc3ccccc3c2)c1 | 5% | 12.6 µM | – | – | –
CCCCCC(O)c1cccc(OCc2ccc3ccccc3n2)c1 (stereo unspecified) | – | – | < 50% | – | –
COC(=O)CCC(=O)Nc1cccc(OCc2cccc3cccnc23)c1 | – | – | – | – | inhibition [1]: < 50%
COC(=O)C(=O)Nc1cccc(OCc2ccc3ccccc3n2)c1 | -2% | 5.3 µM | < 50% | – | –
COC(=O)CCC(=O)N(C)c1cccc(OCc2ccc3ccccc3n2)c1 | 48% | 14 µM | < 50% | 2% | –
COC(=O)CCC(=O)Nc1cccc(Oc2ccc3ccccc3n2)c1 | 29% | 26 µM | – | -55% | –
COC(=O)CCC(=O)N(O)c1cccc(OCc2ccc3ccccc3n2)c1 | 97% | 1.4 µM | – | 76% | -Log ED50 (Cavia porcellus [6]): 7.79; pKB (Cavia porcellus [6]): 5.33; -Log ED50 (Cavia porcellus [7]): 7.5; pKB (Cavia porcellus [7]): 5.35; Max contractility (Cavia porcellus [8]): 63%; Max contractility (Cavia porcellus [9]): 77%; IC50 (Cyclooxygenase): 40 µM
CCOC(=O)CCC(=O)Nc1cccc(OCc2ccc3ccccc3n2)c1 | 95% | 12.6 µM | < 50% | 6% | –
COC(=O)CCC(=O)Nc1cccc(COc2ccc3ccccc3c2)c1 | – | 1.91 µM | < 50% | – | –
